TbHK1 inh: T. brucei hexokinase 1 inhibition; recombinant TbHK1, G6PDH-coupled NADH A340; inhibition, % at 10 µM; 0.11% of 220,000 active; AID 1430;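 active means inhibition of 50% or more in the single-dose primary screen; inactive means inhibition below 50%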
G6PDH counter: counter-screen for G6PDH assay hits: L. mesenteroides G6PDH inhibition; Purified L. mesenteroides G6PDH, diaphorase/resazurin coupled fluorescence, 45 min; inhibition, % at 5 µM; 0.12% of 200,000 active; AID 1020; in the data active means inhibition above about 50%
Diaph act CS: activates diaphorase or chemically reduces, flagging diaphorase assay artifacts. Diaphorase/resazurin coupled assay, resorufin fluorescence, 16 min; active compounds read high; 1 = vehicle wells, 0 = NADH-free wells. activation factor at 20 µM. 0.005% of 190,000 active. AID 1229;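 active means diaphorase activity raised at least twofold by the compound at 20 µM; inactive means activation factor below 2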
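Material: bacterial diaphorase enzyme (C. kluyveri); amount: enzyme 0.07 U/mL final; reagent: NADH substrate 0.114 mM plus resazurin dye 0.1 mM, final; doses: single compound dose of 20 µM, 1% DMSO final; timing: 16 min enzyme reaction, ambient temperature; measured by: fluorescence of resorufin, 544 nm excitation, 590 nm emission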
Diaph inh CS: counter-screen for diaphorase-based assays: diaphorase inhibitors and chemical oxidizers; diaphorase resazurin-to-resorufin fluorescence, NADH, 16 min; bacterial (C. kluyveri) enzyme, not human; 0.69% of 190,000 active; AID 1217; inhibition, % at 20 µM;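 active means primary screen inhibition at 20 µM above a set limit, cut at about 50% in these data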;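 further: plate controls were DMSO with full reaction for no effect and wells lacking NADH for full effect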
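Assay system – diaphorase enzyme from Clostridium kluyveri · Amount – diaphorase 0.14 U/mL (working solution) · Times – reaction incubation of 16 min at room temperature · Controls – No-NADH positive control and DMSO neutral control · Signal – resorufin fluorescence 544/590 nm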
PMI act hi M6P: activators of human phosphomannose isomerase at near-saturating mannose 6-phosphate. P34949. coupled PMI enzyme assay, resazurin fluorescence, 20 min; active compounds read high; 1 = untreated enzyme, 0 = substrate-free blank. activation factor at 20 µM. 0.34% of 190,000 active. AID 1216;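 active means activation factor of 2 or more at 20 µM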
Target sequence (P34949 whole entry, looked up): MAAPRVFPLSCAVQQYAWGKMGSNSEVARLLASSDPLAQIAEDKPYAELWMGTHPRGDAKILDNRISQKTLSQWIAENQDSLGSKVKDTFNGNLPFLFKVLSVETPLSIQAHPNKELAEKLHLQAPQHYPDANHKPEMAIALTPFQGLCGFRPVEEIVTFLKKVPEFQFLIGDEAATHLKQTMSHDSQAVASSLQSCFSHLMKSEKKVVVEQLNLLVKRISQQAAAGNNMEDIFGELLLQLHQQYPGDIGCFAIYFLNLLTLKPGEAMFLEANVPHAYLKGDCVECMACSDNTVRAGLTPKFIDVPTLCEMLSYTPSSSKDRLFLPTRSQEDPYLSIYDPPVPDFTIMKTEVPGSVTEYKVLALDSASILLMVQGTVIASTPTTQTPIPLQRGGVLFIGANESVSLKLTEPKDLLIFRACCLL
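Material: human phosphomannose isomerase with PGI, G6PDH, diaphorase coupling enzymes / Reagent: Man-6-P substrate 1.0 mM / Dosing: single compound dose of 20 µM, 1% DMSO final / Incubation: enzyme reaction with compound 20 min at room temperature / Signal: resorufin fluorescence (Ex 544/Em 590 nm) from resazurin via diaphorase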
PMI activator: phosphomannose isomerase (human) activation; P34949; purified human PMI, coupled resazurin fluorescence, 20 min; active compounds read high; 1 = vehicle control, 0 substrate-free wells; activation factor at 20 µM; 0.005% of 190,000 active; AID 1214;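 active means activation factor of 2 or more at 20 µM, relative to plate controls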
* marks the source's active call; other numbers are inactive results; / = no result given. Sampled rows, rich in hits. Any-hit rate of the full collection: about 1.1%.

SMILES	TbHK1 inh	G6PDH counter	Diaph act CS	Diaph inh CS	PMI act hi M6P	PMI activator
Cc1ccc(S(=O)(=O)O/N=C2\CCCc3ccccc32)cc1	0.9	8.1	0.7	32.1	1	0.9
COc1ccc(Cl)cc1-c1nc(SCC(N)=O)n[nH]1	1.4	/	/	/	/	/
O=C(Nc1cccc(F)c1)c1ccc(Cn2cc([N+](=O)[O-])cn2)o1	8.0	2.5	0.9	8.0	1	1
c1ccc2[nH]c3cc4ncnc4cc3nc2c1	-18.9	30.9	0.4	55.4*	1.2	1.5
COc1ccc(C)cc1N=Nc1ccc(O)c2ncccc12	-7.0	7.6	0.7	26.0	0.7	1
CC(C)(C)c1ccc(C(CC(=O)O)NC(=O)c2ccccc2F)cc1 (configuration not stated)	-3.1	7.1	0.9	5.1	0.8	1.1
O=C1c2ccccc2NC2(CCCC2)N1O	-0.3	6.6	1	1.6	1.2	1.2
CCO[C@H]1OC(C(=O)N2CCN(Cc3ccc4c(c3)OCO4)CC2)=C[C@@H](c2ccc(Br)cc2)[C@@H]1CCCO	-10.7	10.6	0.8	15.8	0.8	0.8
CCOC(=O)c1cc(NC(=O)c2ccccc2)c(=O)oc1C(F)(F)F	-1.9	-0.7	0.9	8.9	2.2*	1.8
CCOC(=O)N1CCN(C(=O)c2ccc3c(=O)n(-c4ccc(OC)cc4OC)c(=S)[nH]c3c2)CC1	3.8	-0.3	0.6	43.6	1	1.1
CN1c2ccsc2/C(=N/Nc2ccccc2)CS1(=O)=O	10.0	4.2	0.7	27.8	2.1*	1.5
CCOC(=O)N/N=C1\CCS(=O)(=O)c2ccc(Cl)cc21	-8.0	/	/	/	/	/
O=C(NC(=S)Nc1nc(-c2ccc(Br)cc2)cs1)c1cccnc1	28.1	0.2	0.9	11.8	2.5*	1.5
COc1cccc(CN2CCN(Cc3cc(OC)c(OC)cc3[N+](=O)[O-])CC2)c1	-4.9	14.6	0.5	50.5*	0.5	0.5
COc1ccccc1-n1c(=O)c(C#N)c(-c2ccc([N+](=O)[O-])cc2)c2cc(C(=O)c3ccccc3O)cnc21	-26.5	/	/	/	/	/
COc1cc(C#N)ccc1OCC(=O)Nc1cccc(S(=O)(=O)N2CCCC2)c1	-7.1	1.6	1	1.1	1	1
COc1ccc2nc(NC(=O)CC3Oc4ccccc4NC3=O)sc2c1 (configuration not stated)	-10.9	/	/	/	/	/
CCOC(=O)c1cc(NC(=O)c2ccc(C)cc2)c(=O)oc1C(F)(F)F	-9.8	-1.6	0.9	6.1	2.6*	1.7
CCOC(=O)c1c(C)oc2c1c(C(c1ccncc1)N1CCOCC1)c(O)c1ccccc12 (configuration not stated)	0.2	-30.8	0.8	21.2	0.9	0.8
COc1ccc(CNC[C@@H](CCCCN(C)Cc2ccc(OC)cc2)N2C[C@H](c3ccccc3)N(CCc3ccc(Cl)c(Cl)c3)C(=O)C2=O)cc1	10.5	6.0	2.2*	-123.4	1	1.1
Cc1ccc(NNC(=O)c2ccc(Cl)cc2)nn1	-1.3	/	/	/	/	/
N=c1c(C(=O)NCc2ccccc2)cc2c(=O)n3ccccc3nc2n1Cc1ccco1	-4.4	-1.4	0.3	67.5*	1	1
COc1cc(CNc2ccc(N3CCCC3)cc2)cc(Cl)c1OC	-3.9	41.0	0.5	54.7*	0.3	0.2
CCOC(=O)c1oc2nc(C(C)C)c3c(c2c1N)CC(C)(C)OC3	-14.9	11.7	0.3	68.2*	0.9	1
Cc1oc(-c2ccc(F)cc2)cc1-c1nn2c(-c3ccoc3C)nnc2s1	/	7.0	0.4	57.5*	1.2	1.2
O=C(OCC(O)COC(=O)c1cccnc1)c1cccnc1	-3.1	/	/	/	/	/
CCCC(=O)OCCNc1cc(SCCC(=O)OC)c2nonc2c1[N+](=O)[O-]	-13.7	2.1	0.2	75.1*	0.3	0.2
O=C(O)c1cc2ccccc2cc1Nc1ccccc1	-10.6	/	/	/	/	/
CCCNC1=C(N(C(C)=O)c2cccc(F)c2)C(=O)c2ccccc2C1=O	28.8	52.4*	0.7	34.4	0.4	0.7
COc1ccc(N=Nc2nc3ccc(Br)cc3n2C)cc1	7.2	5.6	1.2	-15.5	2.2*	1.4

Source: PubChem BioAssay
